NR2E3 ag-1: human photoreceptor-specific nuclear receptor agonism; CHO-S Gal4-NCOR/VP16-NR2E3 two-hybrid, luciferase; inhibition of corepressor binding, % at 3.98 µM; AID 602229; hit rate 0.35% among 360,000; Q9Y5X4;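 active = inhibition above the mean of all tested compounds plus 3 SD, cut at about 70% in these data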;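 also: higher means lower luciferase signal from less NR2E3 corepressor binding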
Target sequence (Q9Y5X4 whole entry, looked up, the tested form may be a part): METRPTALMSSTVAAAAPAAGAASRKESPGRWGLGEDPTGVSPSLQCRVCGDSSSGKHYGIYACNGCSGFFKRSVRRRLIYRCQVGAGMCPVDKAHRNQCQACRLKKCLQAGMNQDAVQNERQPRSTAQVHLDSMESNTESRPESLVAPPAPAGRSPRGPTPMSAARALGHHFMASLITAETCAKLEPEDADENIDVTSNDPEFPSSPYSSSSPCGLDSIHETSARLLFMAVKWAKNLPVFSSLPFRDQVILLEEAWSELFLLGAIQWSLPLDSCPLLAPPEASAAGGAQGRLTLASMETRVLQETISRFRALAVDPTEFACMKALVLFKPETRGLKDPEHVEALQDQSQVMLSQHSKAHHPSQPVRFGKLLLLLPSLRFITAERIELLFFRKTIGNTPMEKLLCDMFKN
697 NFkB inh: inhibitors of the PMA/ionomycin-induced NF-kB reporter in 697 B cells. 697 B-cell NF-kB luciferase reporter, 16 h. inhibition, % at 4 µM. hit rate 0.33% among 330,000; in the data active = inhibition above about 35%
NR2E3 ag-2: activates human photoreceptor nuclear receptor NR2E3; hit rate 0.12% among 320,000; inhibition of corepressor binding, % at 4.78 µM; Q9Y5X4; GST-NR2E3/biotin-RetCOR TR-FRET, 1536-well;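 active = percent inhibition above the cutoff of mean plus 3 SD of all tested compounds, set per screening campaign, cut at about 20% in these data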
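System: GST-tagged NR2E3 plus biotinylated RetCOR corepressor; Amount: 1.35 nM GST-tagged NR2E3 final; Dosing: single nominal compound dose of 4.8 µM; Schedule: 5 h incubation at 4 °C; Technique: TR-FRET with europium anti-GST and streptavidin-D2, 340 nm excitation; Controls: biotin wells as high control, 0.6% DMSO wells as low control.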
FGF22 binding: binders of recombinant human FGF22 by thermal shift; activity (Tm shift, normalised), % at 9.99 µM; SYPRO orange fluorescence; percent of sucrose octasulfate shift, DMSO zero; hit rate 1.5% among 340,000; AID 651658; Q9HCT0;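 active = mean Tm shift, scaled 0 neutral to 100 positive control, at about 1.3% or above, every replicate too, limit read from the data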
Jurkat NFkB inh: inhibitors of the PMA/ionomycin-induced NF-kB reporter in Jurkat cells; hit rate 0.53% among 330,000; PMA/ionomycin-induced NF-kB luciferase reporter, luminescence; inhibition, % at 4 µM; AID 435003; in the data active = inhibition above about 50%
miR-122 sensor: miR-122 inhibition in Huh7 cells. Huh7 miR-122 Renilla luciferase sensor, 48 h; neutral wells = 0, positive control = 100. activation (reporter increase), % at 12.5 µM. hit rate 0.3% among 340,000. AID 602342;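 active = mean replicate activation score at least 90 and every replicate individually at or above 90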;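 also: higher luciferase means less miR-122 activity so hits act as miR-122 inhibitors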
A number is an active result. Shown are actives, neighbours in structure and some others; about 2.2% of the full set was active somewhere.

How did O=C(C1CCOCC1)N1C[C@@H]2[C@H](c3ccccc31)[C@@H](CO)N2C(=O)c1ccccc1 do in these assays?
FGF22 binding: inactive; miR-122 sensor: inactive

How did Fc1ccc(N2CCN(Cc3cnc(N4CCOCC4)s3)CC2)cc1 do in these assays?
NR2E3 ag-1: inactive; 697 NFkB inh: inactive; NR2E3 ag-2: inactive; FGF22 binding: 43.0; Jurkat NFkB inh: inactive

Results for CC(C)N(Cc1nccn1C)C(=O)CCc1nnc(CCCc2ccccc2)o1 ?
NR2E3 ag-1: inactive; 697 NFkB inh: inactive; NR2E3 ag-2: inactive; FGF22 binding: 44; Jurkat NFkB inh: inactive

Results for CCN(CC)C(=O)C1=C(C)N(Cc2ccccc2)C(=O)C(CC(=O)NCc2ccco2)C1 (stereo not given) ?
NR2E3 ag-1: inactive; FGF22 binding: 43; miR-122 sensor: inactive

What do the screens show for `CC(=O)Nc1ccc(S(=O)(=O)N2CCCC2C(=O)Nc2ccc(F)cc2)cc1` (stereo not given)?
NR2E3 ag-1: inactive; 697 NFkB inh: inactive; NR2E3 ag-2: inactive; FGF22 binding: inactive; Jurkat NFkB inh: inactive; miR-122 sensor: inactive

What do the screens show for `Cc1ccc(S(=O)(=O)NNC(=S)Nc2cccc(C)c2C)cc1`?
NR2E3 ag-1: inactive; 697 NFkB inh: inactive; NR2E3 ag-2: inactive; FGF22 binding: inactive; Jurkat NFkB inh: inactive; miR-122 sensor: inactive

Results for C[C@H]1CN([C@@H](C)CO)S(=O)(=O)c2ccc(-c3ccncc3)cc2O[C@@H]1CN(C)C(=O)c1cccc(F)c1 ?
FGF22 binding: inactive; miR-122 sensor: inactive

What do the screens show for `CN(C)CCCNc1c2c(nc3cc(-c4cccc(F)c4)nn13)CCC2`?
NR2E3 ag-1: inactive; 697 NFkB inh: inactive; NR2E3 ag-2: inactive; FGF22 binding: inactive; Jurkat NFkB inh: inactive; miR-122 sensor: inactive

How did Cc1noc(C)c1NC(=O)Nc1ccc2c(c1)C(=O)N([C@H](C)CO)C[C@@H](C)[C@@H](CN(C)Cc1ccc(C(=O)O)cc1)O2 do in these assays?
FGF22 binding: inactive; miR-122 sensor: inactive

Results for Cc1[nH]c2c(ccc3cccnc32)c1C ?
NR2E3 ag-1: inactive; 697 NFkB inh: inactive; NR2E3 ag-2: inactive; FGF22 binding: inactive; Jurkat NFkB inh: inactive; miR-122 sensor: inactive

What do the screens show for `C[C@@H]1CN([C@@H](C)CO)C(=O)c2cc(NC(=O)CCCN(C)C)ccc2O[C@@H](C)CCCCO[C@H]1CN(C)C(=O)CCC(F)(F)F`?
FGF22 binding: inactive; miR-122 sensor: inactive

Results for COc1cccc(CC2(CO)CCCN(S(=O)(=O)N(C)C)C2)c1 (stereo not given) ?
NR2E3 ag-1: inactive; 697 NFkB inh: inactive; NR2E3 ag-2: inactive; FGF22 binding: inactive; Jurkat NFkB inh: inactive

How did C[C@H](CO)N1C[C@H](C)[C@@H](CN(C)Cc2ccc(O)cc2)OCc2ccccc2-c2c(n(C)c3ccccc23)C1=O do in these assays?
FGF22 binding: inactive

How did c1ccc(-c2noc(CC3CCCCC3)n2)cc1 do in these assays?
NR2E3 ag-1: inactive; 697 NFkB inh: inactive; NR2E3 ag-2: inactive; FGF22 binding: 42.9; Jurkat NFkB inh: inactive; miR-122 sensor: inactive

Results for CN(C)/C=C(/C(=O)c1ccc(Cl)c(Cl)c1)S(C)(=O)=O ?
NR2E3 ag-1: inactive; 697 NFkB inh: inactive; NR2E3 ag-2: inactive; FGF22 binding: 44; Jurkat NFkB inh: inactive; miR-122 sensor: inactive

Results for O=C1CCCN1c1ccc(S(=O)(=O)NCc2ccc(F)cc2)cc1 ?
NR2E3 ag-1: inactive; 697 NFkB inh: inactive; NR2E3 ag-2: inactive; FGF22 binding: inactive; Jurkat NFkB inh: inactive; miR-122 sensor: inactive

What do the screens show for `CC(C)NC(=O)N(C)C[C@@H]1Oc2ccc(NC(=O)C3CC3)cc2CC(=O)N([C@H](C)CO)C[C@H]1C`?
miR-122 sensor: inactive

How did CC(C)CNC(=O)CSc1nnc2ccccn12 do in these assays?
NR2E3 ag-1: inactive; 697 NFkB inh: inactive; NR2E3 ag-2: inactive; FGF22 binding: 43; Jurkat NFkB inh: inactive

How did CCOCC(=O)Nc1cc(C(=O)NCCc2ccccc2)ccc1Cl do in these assays?
NR2E3 ag-1: inactive; 697 NFkB inh: inactive; NR2E3 ag-2: inactive; FGF22 binding: 10.9; Jurkat NFkB inh: inactive; miR-122 sensor: inactive

How did CC(C)NC(=O)Nc1cccc2c1O[C@H](CN(C)C(=O)Nc1cccc3ccccc13)[C@H](C)CN([C@@H](C)CO)C2=O do in these assays?
FGF22 binding: inactive; miR-122 sensor: inactive

Source: PubChem
